Assay outcomes from PubChem.
L major viab: reduces viability of Leishmania major promastigotes; inhibition, % at 10 µM; 9% of 200,000 active; resazurin fluorescence viability; AID 1063; in the data active means inhibition above about 50%;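 further: promastigotes grown with compound for 44 hours at 28 °C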
WT yeast gro inh: growth inhibition of WT yeast, mitochondrial fusion screen | inhibition, % at 10 µM | 2.1% of 190,000 active | mitochondrial fusion phenotypic screen, WT strain; in the data active means inhibition above about 58%; tested in S. cerevisiae
PMI act satM6P: increases human PMI activity with near-saturating mannose 6-phosphate. coupled PMI enzyme assay, resazurin fluorescence, 20 min; hits give high values; 1 = untreated enzyme, 0 = substrate-free blank. activation factor at 20 µM. 0.34% of 190,000 active;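 active means activation factor of 2 or more at 20 µM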
Target sequence (P34949 whole entry, looked up): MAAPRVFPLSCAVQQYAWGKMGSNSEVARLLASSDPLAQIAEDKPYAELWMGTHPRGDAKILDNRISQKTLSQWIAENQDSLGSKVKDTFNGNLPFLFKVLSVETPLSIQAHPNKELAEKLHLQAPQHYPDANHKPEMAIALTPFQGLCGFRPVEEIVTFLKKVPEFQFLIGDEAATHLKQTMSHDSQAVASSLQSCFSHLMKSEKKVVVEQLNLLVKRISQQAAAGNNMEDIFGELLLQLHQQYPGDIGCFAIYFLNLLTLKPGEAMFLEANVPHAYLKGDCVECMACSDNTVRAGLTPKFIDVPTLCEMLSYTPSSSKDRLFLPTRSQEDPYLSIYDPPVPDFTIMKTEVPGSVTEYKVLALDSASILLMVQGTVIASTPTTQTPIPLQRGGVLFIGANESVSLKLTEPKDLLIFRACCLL
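Test system: Human PMI in coupled enzyme assay | Input: 15 ng/mL PMI | Medium: HEPES-buffered pH 7.4 with magnesium and detergent | Compound: One concentration, 20 µM, in 1% DMSO | Incubation: Enzyme reaction with compound 20 min at room temperature | Detection: Diaphorase-driven resazurin-to-resorufin fluorescence, excitation 544, emission 590 nm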
PMI act: phosphomannose isomerase (human) activation; P34949; purified human PMI, coupled resazurin fluorescence, 20 min; hits give high values; 1 = vehicle control, 0 substrate-free wells; activation factor at 20 µM; 0.005% of 190,000 active;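 active means activation factor of 2 or more at 20 µM, relative to plate controls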
Diaph act CS: counter-screen for diaphorase-based assays: diaphorase activators and chemical reducers. activation factor at 20 µM. AID 1229. 0.005% of 190,000 active. Diaphorase/resazurin coupled assay, resorufin fluorescence, 16 min; hits give high values; 1 = vehicle wells, 0 = NADH-free wells;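 active means diaphorase activity raised at least twofold by the compound at 20 µM; inactive means activation factor below 2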
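Material: Purified diaphorase enzyme from Clostridium kluyveri | Buffer or medium: 50 mM HEPES pH 7.4 with 4.542 mM MgCl2, 0.005% Tween 20 | Times: 16 min enzyme reaction, ambient temperature | Signal: Red resorufin fluorescence at 544/590 nm excitation/emission | Measure: Increased resorufin signal from activators or reducing compounds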
Hits are given with their value; – = inactive; · = no result shown. A selection: hits, their analogues and other compounds. The true share with any hit is near 10%.

SMILES	L major viab	WT yeast gro inh	PMI act satM6P	PMI act	Diaph act CS
Cc1ccc(-c2cc(C(=O)N/N=C/c3c(C)nn(-c4ccccc4)c3C)[nH]n2)cc1	71	–	–	–	–
Fc1ccc(CNC(=S)NC2CCCC2)cc1	–	–	–	–	–
CC1CCN(c2nc3c(c(=O)[nH]c(=O)n3C)n2CC(C)CSc2nnnn2-c2ccccc2)CC1 (centres undefined)	97.7	–	–	–	–
CC(C)[C@@H]1NC(=O)c2cc([N+](=O)[O-])cc(F)c2NCCC[C@@H](C(N)=O)NC(=O)[C@H](CO)NC1=O	–	–	–	–	–
O=C(NC(=S)NCc1ccccc1)C1CC1	–	–	–	–	–
S=C1NC(c2ccccc2)=CC(c2ccccc2)N1 (centres undefined)	–	–	–	–	–
CCOc1nc(NC2CCCCC2)nc(NC(C)(C)C)n1	78	58	–	–	–
CC(=O)Nc1sc2c(c1-c1nc3ccccc3s1)CCN(C(C)C)C2	100	58	–	–	–
CCCCN(CC)S(=O)(=O)c1ccc(C(=O)Nc2nnc(-c3cccs3)o2)cc1	99	–	–	–	–
COc1ccc(NC(=O)Nc2cc3oc4ccccc4c3cc2OC)cc1	–	–	–	–	–
COc1ccccc1NS(=O)(=O)c1cc(NC(=O)C2CC2)ccc1N1CCOCC1	88	–	–	–	–
Cc1cnc(CN2CCc3c([nH]c4ccccc34)C2C2CCCCC2)[nH]1 (centres undefined)	54	–	–	–	–
COc1ccc(Nc2nc(-c3cc4cccc(OC)c4oc3=O)cs2)cc1	–	–	–	–	–
Cc1ccc(NC2=C(Cl)C(=O)OC2OC(C)C)c(C)c1 (centres undefined)	–	–	–	–	–
CCOCC(=O)Nc1nc2ccc(OC)cc2s1	–	–	–	–	–
CC(/C=N/n1c(COc2ccccc2)n[nH]c1=S)=C\c1ccccc1	–	75	–	–	–
O=C(CSc1nnc2c(n1)[nH]c1ccccc12)Nc1ccc(S(=O)(=O)Nc2ncccn2)cc1	–	–	–	–	–
COc1cc(-c2nc(S(=O)(=O)c3ccc(C)cc3)c(N(C)C)o2)cc(OC)c1OC	–	–	2	–	–
O=C(Nc1ccc(F)cc1)c1nn(-c2ccccc2)c(=O)cc1Cl	98.0	–	–	–	–
CCCCCCCCOC(=O)/C=C/c1c(C)[nH]c(=O)[nH]c1=O	93	–	–	–	–
Cc1ccc(-c2[nH]ncc2/C=N/n2c(COc3ccccc3C)nc3ccccc3c2=O)cc1	75	–	–	–	–
COC(=O)NCC(C)OC(=O)Nc1cccc(Cl)c1 (centres undefined)	–	–	–	–	–
Cc1ccc(-n2nc(-c3ccco3)cc2C(=O)O)c(C)c1	–	–	–	–	–
COc1ccc(C(CC(=O)c2ccc(O)cc2)S(=O)(=O)c2ccc(C)cc2)cc1 (centres undefined)	90.9	–	–	–	–
CC(C)c1nnc(NC(=O)c2c(O)c3cccc4c3n(c2=O)CCC4)s1	71.7	–	–	–	–
SMILES	L major viab	WT yeast gro inh	PMI act satM6P	PMI act	Diaph act CS
CN1CCN(C(=S)Nc2ccc(Cl)c(Cl)c2)CC1	67	–	–	–	–
Cc1cc(Nc2ccc3c(c2)OCCO3)c2ccccc2n1	95.2	–	–	–	–
COc1ccccc1-c1nc(-c2ccccn2)no1	–	–	–	–	–
O=C(Cc1ccccc1)NC(c1ccco1)c1c(O)ccc2ccccc12 (centres undefined)	–	–	·	·	·
C=CCOc1ccc(/C(O)=C2/C(=O)C(=O)N(CCCn3ccnc3)C2c2ccco2)cc1 (centres undefined)	–	–	–	–	–
O=C(COc1ccc(C(=O)c2ccccc2)cc1)NC1CCCCC1	52.5	–	–	–	–
Cc1ccc(OCCN2CCN(c3nc(NCc4ccco4)c4ccccc4n3)CC2)cc1	99	–	–	–	–
Fc1ccc(NC(=S)Nc2ccccc2N2CCOCC2)cc1Cl	–	61	–	–	–
O=C(NC(Cc1ccccc1)C(=O)O)/C(=C/c1ccc(F)cc1)NC(=O)c1ccccc1 (centres undefined)	–	–	–	–	–
COc1cccc(-c2nc(NCc3ccco3)c3ccccc3n2)c1O	–	·	–	–	–
COCCCNC(=O)CNC(=S)N(Cc1ccccc1)Cc1cccnc1	–	–	–	–	–
Cc1nc2ccccc2n1S(=O)(=O)c1ccc(Br)cc1	69.8	–	–	–	–
C=CCSc1ncc(CO)n1Cc1ccccc1	–	–	–	–	–
O=[N+]([O-])c1cc2c(cc1/C=N/n1c(-c3ccccc3)n[nH]c1=S)OCO2	53	–	–	–	–
